Only some compounds are listed: those with a hit (about 1.2% of all), similar ones and a draw of the others.
RanGTP-Imp inh: disruptors of Ran-importin-beta complex formation – biochemical, FRET, CFP-Ran, YFP-importin-beta, homogeneous, primary screen | cell-free CFP-Ran/YFP-importin-beta FRET ratio | inhibition, % (test concentration not listed) | 300,000 tested, 1.1% active | AID 2216;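 active = more than half of the replicate wells show a fall in the fluorescence ratio signal beyond about 16%, limit read from the data, passing the limit was not always enough; inconclusive = exactly half of the replicate wells pass the set limit; inactive = fewer than half of replicates pass the limit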
Runt-CBFb FRET: blocks binding of human RUNX1 Runt domain to CBFb; Cerulean-Runt/Venus-CBFb FRET ratio 530/480, 1 h; 220,000 tested, 0.46% active; inhibition, % at 20 µM;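 active = inhibition over about 50% at 20 µM in the single-dose screen, limit read from the data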
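Doses: 20 µM compound in 1% DMSO | Material: Cerulean-labeled Runt domain protein | Amount: Each fluorescent fusion protein 100 nM | Schedule: Two 1 h room-temperature incubations shielded from light | Measured by: FRET fluorescence | Evaluation: Loss of energy transfer signal | Controls: Unlabeled CBFb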
CaV13 ICDI inh: Disruptors of the CACNA1D IQ motif to Ca2+-dependent inactivation inhibitor domain association, primary screening, Förster resonance energy transfer in intact living …. HEK cells, CFP/YFP FRET ICDI-IQ, plate reader, 10 min; percent FRET-ratio fall versus neutral wells. inhibition, % at 12.3 µM. 340,000 tested, 0.098% active. AID 743397;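 active = mean replicate inhibition of at least 30% and at least 1% of replicates passing that level; inconclusive = only one of the two criteria is met; inactive = neither criterion is met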
Runt-SMMHC FRET: blocks binding of human RUNX1 Runt domain to CBFb-SMMHC. 220,000 tested, 0.74% active. Q01196+Q13951. Cerulean-Runt/Venus-CBFb-SMMHC FRET ratio 530/480, 1 h. AID 1434. inhibition, % at 20 µM;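 active = mean inhibition across duplicate retests at 20 µM reaching about 50%, limit read from the data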;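 also: inhibitors lower the FRET ratio by blocking Runt binding to CBFb-SMMHC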
A number is an active result; . = inactive; ? = inconclusive; / = no result shown; + = active, no number.

SMILES	RanGTP-Imp inh	Runt-CBFb FRET	CaV13 ICDI inh	Runt-SMMHC FRET
Cc1cccc(OC2CCN(Cc3c(C(=O)N4CCCC4)nc4ccccn34)CC2)c1	.	.	.	.
CC1CCCCN1C(=O)C(=O)c1cn(CC(=O)N2CCCCCC2)c2ccccc12 (centres undefined)	.	/	.	/
CN1CCN(C2CN(Cc3cn(Cc4ccc(Cl)cc4)nn3)S(=O)(=O)C2)CC1 (centres undefined)	/	/	.	/
CC(C)COC(=O)/C(C#N)=C/c1c[nH]c2ccccc12	.	.	.	51
CCOC(=O)/C(C#N)=C/c1c(N2CCN(C)CC2)nc2ccccn2c1=O	101	/	.	/
O=C(NC(CC1=CCCCC1)c1ccccc1)C(F)(F)F (centres undefined)	/	/	.	/
CCc1cc2c(CN3CCN(CC)CC3)cc(=O)oc2cc1O	115	.	.	61
Cc1cc2cc(C#N)c(NCCNC(=S)NCCCN3CCOCC3)nc2cc1C	?	.	?	88
Cn1cccc1CC(=O)NNC(=O)Nc1ccccc1F	/	/	.	/
COC(=O)Cc1cc(=O)oc2cc(O)ccc12	69.2	80.1	.	92.2
Clc1ccccc1C1=CC(c2ccco2)n2ncnc2N1 (centres undefined)	43	.	+	.
CCOC(=O)C1(C)NC(c2ccco2)C2C(=O)N(C)C(=O)C21 (centres undefined)	.	.	.	.
Cc1ccc2nc3c(cc2c1)c(C)nn3-c1ccccc1	61	/	.	/
COc1ccc(N(CC(=O)NCc2cccnc2)S(=O)(=O)c2c(C)nn(C)c2C)cc1	/	.	.	.
CCn1c(C)cc2c(c1=O)C(c1ccncc1)C(C#N)=C(N)O2 (centres undefined)	.	.	.	.
COc1ccc2nc(NCCNC(=S)NCCCN3CCOCC3)c(C#N)cc2c1	.	.	.	93
N#Cc1c(N)nc2c3c(sc(=N)c2c1N)NC(=O)CC3c1c(F)cccc1Cl (centres undefined)	85	.	.	.
CN(C)CCNc1c2c(c(C#N)c3nc4ccccc4n13)CCCC2	.	.	.	62
O=C(O)c1cc(-c2ccc(/C=C3\NC(=O)N(c4ccc(Cl)cc4)C3=O)o2)ccc1Cl	.	.	.	81.1
O=C(OCC(=O)N1CCCc2ccccc21)c1cc(Cl)ccc1O	.	/	.	/
COc1cc(N(C)C)c([N+](=O)[O-])cc1C(=O)N1CCN(Cc2ccccc2)CC1	.	.	.	.
OC(C1=CC(=Cc2ccncc2)c2ccccc21)c1ccncc1 (centres undefined)	/	/	.	/
Cc1cc(C)c2c(N)c(C(=O)Nc3ccccc3Br)sc2n1	.	/	.	/
Clc1ccc(-c2cn3nc4c(nc3n2)CCCC4)cc1	70	.	.	.
O=C(Cn1cnnn1)NCc1ccccc1	.	/	.	/
SMILES	RanGTP-Imp inh	Runt-CBFb FRET	CaV13 ICDI inh	Runt-SMMHC FRET
CCN(CC)S(=O)(=O)c1cccc(C(=O)/C=C2/N(C)c3ccccc3C2(C)C)c1	27.3	.	.	.
Cc1c(NC(=S)SCc2ccccc2)c(=O)n(-c2ccccc2)n1C	.	.	.	.
O=C(Cc1cc(=O)[nH]c(=O)[nH]1)NCc1ccc(Cl)cc1	?	.	.	.
CCCCC1C(C#N)=C(C)NC2=C1C(=O)CC(C)(C)C2 (centres undefined)	.	.	.	69.4
COc1ccc(CN2C[C@@]3(O)CC[C@@H](O)[C@@H](OC)[C@@H]3[C@@]2(C)[C@H](O)CC=C(C)C)cc1	/	/	.	/
COc1ccccc1C(=O)NCCCNc1nc2cc(C)cc(C)c2cc1C#N	/	/	.	/
Cc1c2c(n3c(nc4ccccc43)c1C#N)N(CCN1CCOCC1)CC2	111.5	/	+	/
COC1CCN(Cc2c(C(=O)N3CCN(C4CCCCC4)CC3)nc3ccccn23)CC1	104	/	/	/
O=C1NC(c2ccc(Br)cc2)Nc2sc3c(c21)CCC3 (centres undefined)	.	.	.	.
COc1ccccc1CNC(=O)c1ccc(NC2=NC3CS(=O)(=O)CC3S2)cc1 (centres undefined)	.	/	.	/
CCN(CC)c1ccc2c(Cl)c(Br)c(=O)oc2c1	43	.	/	.
CCCCn1c(N(CCOC(C)=O)C(C)=O)nc2ccccc21	.	/	.	/
CCOC(=O)c1c[nH]c(=O)c(Br)c1O	.	.	.	.
NC(=O)c1sc2nc(-c3ccccc3)c3c(c2c1N)CCCC3	.	/	.	.

Screening data as filed in PubChem.
